Compound activity as filed in PubChem BioAssay.
Only a selection was taken, and hits are over-represented in it overall.
Fibroblast inh: blocks proliferation of human lung fibroblasts | viability, % at 10 µM | LL 47 human lung fibroblast viability, ATP luminescence; hits give low values | actives 1.1% (n = 85,000);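 active means viability at or below 50% in the single dose screen; inactive means viability above 50%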;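 further: compound exposure lasted 72 h before the ATP readout; 100% = median luminescence of untreated cell-only wells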
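Times – overnight cell rest, 72 h compound treatment at 37 °C · Test system – human lung fibroblast line LL 47, low passage · Amount – 1,150 cells in each well · Controls – cell-only wells, no compound · Doses – 0.1% DMSO in all compound wells · Measured by – CellTiter-Glo luminescence · Buffer or medium – IMEM plus 15% FBS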
HCT116 PTEN-null: suppresses growth of cells with PTEN deletion | HCT116 PTEN-null viability, CellTiter-Glo, 60 h; hits give low values | viability, % at 10 µM | actives 1.2% (n = 140,000);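 active means viability at or below a set limit, 4 SD under the median of all tested compounds, cut at about 3.7% in these data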;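 further: PTEN knockout HCT116 line with beta catenin targeted HCT116 as companion control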
HUVEC inhibit: blocks proliferation of human endothelial cells; HUVEC proliferation, CellTiter-Glo luminescence, 72 h; hits give low values; viability, % at 10 µM (by protocol); actives 1.1% (n = 86,000); AID 648;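 active means viability at or below 30%; inactive means viability above 30%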;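 further: 100% = median luminescence of DMSO-only cell control wells on each plate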
H69AR growth 86K: blocks growth of human H69AR lung tumor cells. H69AR lung tumor viability, ATP luminescence, 72 h; hits give low values. AID 598. viability, % at 10 µM. actives 6% (n = 85,000);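 active means viability at or below 40%; inactive means viability above 40%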;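 further: multidrug resistant small cell line overexpressing MRP-1 efflux transporter; 100% = mean luminescence of untreated control wells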
bCat KO growth: beta-catenin-lacking colon tumor cell growth suppression. HCT116 beta-catenin knockout viability, CellTiter-Glo, 60 h; hits give low values. viability, % at 10 µM. actives 1.5% (n = 140,000);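 active means viability at or under a set limit, the compound median less 4 SD, cut at about 6% in these data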;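 further: 0% = Hyamine 1622 control at 20 µM and 100% = untreated cell control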
* = called active by the depositor; / = not tested or not shown.

SMILES	Fibroblast inh	HCT116 PTEN-null	HUVEC inhibit	H69AR growth 86K	bCat KO growth
CCOC(=O)c1c(C)[nH]c(C(=O)OCC(=O)Nc2cc(Cl)ccc2OC)c1C	66	12	65	2.6*	10
Cc1cnc(NC(=O)c2sc3ccccc3c2Cl)s1	/	67	/	/	72
CCCc1cc(=O)[nH]c(-n2[nH]c3c(c2=O)CCCC3)n1	/	10	/	/	4.7*
Cc1ccc2nc(NC(=O)c3ccc(NS(=O)(=O)c4cccs4)cc3)sc2c1	/	71	/	/	74
CN(C(=S)NC(=O)c1ccc(Br)o1)c1ccccc1	/	99	/	/	90
CCc1ccc(C2=NNC(=Nc3cccc(S(=O)(=O)N(C)C)c3)SC2)cc1	/	4	/	/	3.9*
CCCC(=O)Nc1cccc(-c2nc3ccccc3o2)c1	97	95	98	100	93
CSc1cc(-c2ccccc2)n(Cc2ccc(Cl)cc2Cl)c(=O)c1C#N	94	102	93	36*	96
CCOC(=O)c1ccc(-n2nc(C(F)(F)F)c3c(C)cc(=O)oc32)cc1	101	/	84	81	/
COCCCNC(=S)N(Cc1cccnc1)Cc1ccc(OC)c(OC)c1	/	100	/	/	96
O=C(CCCNC(=O)/C(=C/c1ccccc1F)NC(=O)c1ccccc1)OCc1ccccc1	/	99	/	/	89
C1CCN(c2nc(N3CCCCC3)nc(N3CCNCC3)n2)CC1	85	46	86	0.4*	37
CC(C)CCN(C(=O)Nc1ccccc1)C(C)c1cccs1 (stereo unspecified)	91	67	94	98	69
O=C(CCc1nc(-c2ccccc2F)no1)Nc1ccc(Oc2ccccc2)cc1	60	15	32	29*	9
COc1ccc(-c2cn[nH]c2-c2ccc(OCc3ccc([N+](=O)[O-])cc3)cc2O)cc1	/	36	/	/	51
CC1(c2ccc(OC(F)F)cc2)NC(=O)N(/N=C/c2c(O)ccc3ccccc23)C1=O (stereo unspecified)	/	100	/	/	95
COC(=O)c1cc(Cl)c(NC(=O)c2cc3ccccc3o2)cc1OC	/	30	/	/	48
CCN(CC)S(=O)(=O)c1ccc(N/N=C/c2ccc(O)cc2O)nc1	/	14	/	/	12
O=C(OCn1ncc(Cl)c(Cl)c1=O)c1ccccc1Cl	/	7	/	/	3.9*
COc1ccc(CN(Cc2cc3ccc(C)cc3[nH]c2=O)Cc2nnnn2C2CCCC2)cc1	92	39	67	25*	60
O=C(Nc1cc2nn(-c3ccccc3)nc2cc1Cl)c1ccco1	97	3.4*	54	42	1.7*
CCn1cc(C(=O)NCc2cccnc2)c(=O)c2cc(F)c(N3CCN(C(=O)c4ccco4)CC3)cc21	102	72	107	35*	82
COc1ccc2cc(C(=O)Nc3ccc(Cl)cc3)sc(=O)c2c1OC	/	69	/	/	57
Cc1ccc(C(C(=O)NCc2ccccc2)N(C(=O)c2csnn2)c2cccc3ccccc23)o1 (stereo unspecified)	95	72	95	62	81
O=c1cc(CN2CCN(c3ccccc3F)CC2)c2cc(O)c(-c3ccccc3)cc2o1	/	73	/	/	83
SMILES	Fibroblast inh	HCT116 PTEN-null	HUVEC inhibit	H69AR growth 86K	bCat KO growth
Cc1ccc(C(C)C)c(OCC(=O)Nc2ccccc2N2CCN(C)CC2)c1	93	17	76	35*	12
COc1ccc(NC(=O)/C(Cl)=C(/Cl)S(=O)(=O)Cc2ccc(C)cc2)cn1	2.3*	2.0*	5.4*	94	3.1*
CCOC(=O)C1=C(C)NC(SCC(=O)Nc2nc(C)cs2)=C(C#N)C1c1cccs1 (stereo unspecified)	98	19	46	37*	41
Fc1ccc(-c2cc3nc4c(c(N5CCOCC5)n3n2)CCCC4)cc1	80	72	53	35*	77
Oc1ccc(-c2nc(-c3ccc(O)c(O)c3)cs2)cc1	46*	11	34	12*	15
COc1ccc(-c2cc(C(F)(F)F)nc(SCCC(=O)N3CCOCC3)n2)cc1	/	90	104	39*	90
N#Cc1nc(COc2ccccc2)oc1NCCCn1ccnc1	107	105	87	98	97
COc1ccc(CC(=O)Nc2ccc(-c3noc(-c4ccc(Cl)cc4)n3)cc2)cc1	19*	0.9*	43	5.1*	1.6*
Cc1ccc(S(=O)(=O)N(C)CC(O)Cn2c3ccccc3c3ccccc32)cc1 (stereo unspecified)	99	57	88	80	69
CN(CC(O)CON=C1c2ccccc2-c2ccccc21)S(=O)(=O)c1ccc(Br)cc1 (stereo unspecified)	/	63	/	/	79
CC[n+]1cc(-c2ccccc2)nc(N2CCOCC2)n1	99	78	27*	91	75
CCOC(=O)c1[nH]c(C)c(C(=O)Nc2cc(OC)ccc2OC)c1C	60	19	56	28*	18
CN(Cc1ccccc1)c1ccc(C(=O)O)cc1[N+](=O)[O-]	/	92	/	/	88
CCCC1(CCC)NC(=O)N(CC(=O)Nc2ccccc2OC)C1=O	15*	98	96	123	102
Cc1[nH]c2ccccc2c1C1(O)C(=O)N(Cc2ccc3c(c2)OCO3)c2ccccc21 (stereo unspecified)	80	9	80	14*	13
Fc1ccc(-c2csc(/C=C/c3ccc4c(c3)OCO4)n2)cc1	/	101	/	/	103
O=C(Nc1ccc(N2CCOCC2)cc1)c1cccc(S(=O)(=O)N2CCC(Cc3ccccc3)CC2)c1	88	68	97	81	69
O=C(Nc1cc(C(F)(F)F)ccc1-n1cnc2ccccc21)c1ccccc1	/	78	/	/	84
CN(C1=C(NC(=O)c2ccccc2)C(=O)c2ccccc2C1=O)C1CCS(=O)(=O)C1 (stereo unspecified)	/	5	/	/	2.7*
O=C(c1ccc2c(=O)n(Cc3ccc4c(c3)OCO4)c(=S)[nH]c2c1)N1CCCCC1	93	65	73	35*	80
COC(=O)C(NC(C)=O)(Nc1nc2c(C)cc(C)cc2s1)C(F)(F)F (stereo unspecified)	88	32	71	26*	38
Cc1ccc(S(=O)(=O)c2c(C)nn(C(C)(C)C)c2OC(=O)C(C)(C)C)cc1	96	96	89	95	75
CC(C)C1Cc2c(sc3[nH]c(=S)n(Cc4ccccc4)c(=O)c23)CO1 (stereo unspecified)	69	60	7.0*	25*	43
Cc1ccc(-c2nn(C)c(=O)c3ccccc23)cc1CNC(=O)CN1CCOCC1	94	91	101	64	93
Cc1nn(-c2ccccc2)c2sc(C(=O)N(CC(=O)NC3CCCC3)Cc3ccco3)cc12	53	37	54	26*	68
SMILES	Fibroblast inh	HCT116 PTEN-null	HUVEC inhibit	H69AR growth 86K	bCat KO growth
Cc1ccc(CNC(=O)CCS(=O)(=O)c2cc(Br)cc3c2N(C(=O)C2CC2)CC3)o1	98	99	88	93	93
FC(F)Sc1ccc(NC(=S)NC2CCCCC2)cc1	96	29	49	18*	59
CCOC(=O)c1c(C)[nH]c(C(=O)CSc2nnc(-c3cccs3)n2Cc2ccccc2)c1C	79	95	52	4.9*	87
CCOc1ccccc1NC(=O)c1nc[nH]c1C(=O)Nc1ccccc1OCC	81	81	75	56	85
COc1cc(CNc2ccccc2SC)ccc1O	/	95	88	27*	75
Cc1cc(C)nc(N=Nc2c(O)n(Cc3ccc(Cl)cc3)c3ccccc23)n1	/	39	/	/	56
